Compound activity: PubChem BioAssay, Broad Institute
Most compounds without a hit are left out; they make up all but 5.9% or so of the library.
IDH1 R132H inh: IDH1 R132H (human) inhibition; O75874; IDH1 R132H reductase, diaphorase/resazurin fluorescence, 60 min; inhibition, % at 10 µM; 0.18% of 70,000 active; AID 624101; in the data active means inhibition above about 34%; inconclusive means no clear call, values can overlap the other calls; inactive means below about 11%;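 further: 0% = DMSO and 100% = no enzyme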
Target sequence (O75874 whole entry R132H): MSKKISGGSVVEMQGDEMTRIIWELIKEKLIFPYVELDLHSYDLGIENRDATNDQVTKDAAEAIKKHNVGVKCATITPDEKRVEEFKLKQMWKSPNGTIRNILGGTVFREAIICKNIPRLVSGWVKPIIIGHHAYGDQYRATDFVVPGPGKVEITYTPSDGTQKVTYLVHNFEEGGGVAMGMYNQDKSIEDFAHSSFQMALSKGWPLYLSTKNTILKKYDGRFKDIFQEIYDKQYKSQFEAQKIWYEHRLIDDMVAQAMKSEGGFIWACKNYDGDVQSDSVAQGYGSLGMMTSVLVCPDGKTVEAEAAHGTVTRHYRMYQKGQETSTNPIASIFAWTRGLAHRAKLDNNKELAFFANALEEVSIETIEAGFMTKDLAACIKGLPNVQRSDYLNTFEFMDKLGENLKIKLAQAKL
KDM4C inh: inhibitors of human demethylase GASC-1 KDM4C. GST-KDM4C 2-372, H3K9me3 peptide, LANCE TR-FRET. inhibition, % at 12.5 µM. 0.15% of 96,000 active;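 active means mean replicate inhibition above about 25%, with at least 55% of replicates also reaching it, limit read from the data, passing the limit was not always enough; inconclusive means only one of those two conditions met; inactive means neither condition met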
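Assay system: GST-GASC-1 enzyme fragment 2-372 | Amount: 10 nM enzyme | Medium: HEPES buffer, pH 7.5, plus ascorbate | Reagent: H3K9me3 peptide substrate, Fe(II), 2-oxoglutarate | Doses: Single-point compound screen | Incubation: 30 min demethylation and 1 h detection at room temperature | Measured by: LANCE TR-FRET, excitation 340 nm, emissions 618 and 671 nm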
Pf Dd2 growth: blocks growth of Plasmodium falciparum Dd2 parasites; P. falciparum Dd2 growth, SYBR Green, 72 h; active compounds read low; activity change, % at 10 µM; 2.3% of 94,000 active; in the data active means activity change below about -80%; inconclusive means no clear call, values can overlap the other calls
T cruzi growth-1: inhibitors of T. cruzi proliferation; AID 624255; T. cruzi beta-gal in NIH3T3, GalScreen luminescence, 90 h; inhibition, % at 8.34 µM; 5.9% of 77,000 active;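 active means mean inhibition above about 93%, with at least 55% of replicates each passing it, limit read from the data, passing the limit was not always enough; inconclusive means only one of those two conditions holds; inactive means neither condition holds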
T cruzi growth-2: inhibitors of T. cruzi proliferation; shares compounds with T cruzi growth-1; inhibition, % at 8.35 µM; 72% of 5,600 active; T. cruzi beta-gal in NIH3T3, GalScreen luminescence, 90 h; AID 651739;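 active means mean replicate inhibition above about 95% and at least 55% of replicates individually reaching it, limit read from the data; inconclusive means only one of the two criteria is met; inactive means neither criterion is met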
T cruzi growth-3: inhibitors of T. cruzi proliferation; shares compounds with T cruzi growth-1; T. cruzi beta-gal in NIH3T3, GalScreen luminescence, 90 h; inhibition, % at 2.09 µM; 21% of 5,600 active; AID 651740;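 active means mean inhibition above about 95%, with at least 55% of replicates also reaching it, limit read from the data; inconclusive means meets just one of the two conditions; inactive means meets neither condition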;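 further: plate controls were neutral control median for no effect and positive control median for full effect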
NIH3T3 tox: kills mouse NIH/3T3 fibroblasts | shares compounds with T cruzi growth-1 | NIH/3T3 viability, CellTiter-Glo ATP luminescence, 90 h | cytotoxicity (signal decrease), % at 8.35 µM | 14% of 5,600 active | AID 651742;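 active means mean signal decrease across replicates above about 35% based on untreated-well scatter, with enough replicates individually passing, limit read from the data; inconclusive means no rule stated though some were filed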;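 further: 0% = median of neutral control wells and 100% = median of positive control wells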
NIH3T3 tox 2: NIH/3T3 (mouse) viability loss | shares compounds with T cruzi growth-1 | NIH/3T3 viability, CellTiter-Glo ATP luminescence, 90 h | inhibition, % at 24.9 µM | 56% of 5,600 active | AID 651744;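 active means mean loss of cell viability signal at or above a set limit, and enough replicates individually reaching it; inconclusive means meets only the mean limit or only the replicate share; inactive means meets neither condition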;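 further: 0% = median of neutral control wells and 100% = median of positive control wells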
An asterisk follows results filed as active; ? = inconclusive; / = no result given.

SMILES | IDH1 R132H inh | KDM4C inh | Pf Dd2 growth | T cruzi growth-1 | T cruzi growth-2 | T cruzi growth-3 | NIH3T3 tox | NIH3T3 tox 2
Cc1ccc(S(=O)(=O)Nc2ccc3c(c2)C(=O)N([C@H](C)CO)C[C@@H](C)[C@@H](CN(C)CC2CCCCC2)OCCCC[C@@H](C)O3)cc1 | 0 | -1 | -65 | ? | 100* | 101* | 46* | 104*
CN(C)c1ccc2c(c1)[C@@H]1C[C@H](CC(=O)N3CCc4ccccc4C3)O[C@H](CO)[C@@H]1O2 | -3 | 24 | -74 | 87 | / | / | / | /
O=C(Nc1cccc(F)c1)N[C@@H]1CC[C@H](CCNS(=O)(=O)c2cccc(Cl)c2)O[C@H]1CO | -1 | -2 | -88* | 115* | -27 | -10 | -20 | -8
O=C(CCCCCC(=O)Nc1ccccc1O)N/N=C/[C@@H](O)[C@H](O)[C@H](O)CO | 0 | / | / | / | / | / | / | /
C[C@H]1CN([C@@H](C)CO)S(=O)(=O)c2ccc(-c3cccnc3)cc2O[C@@H]1CN(C)Cc1ccncc1 | 23 | -2 | -2 | ? | 101* | 63 | 12 | 28*
CC(Oc1ccccc1)C(=O)Nc1cccc(-c2nnc(-c3ccccc3)o2)c1 (stereo not given) | 1 | / | / | / | / | / | / | /
C/C=C/c1ccc([C@H]2[C@H](CO)N3CCCCN(S(=O)(=O)c4ccc(F)cc4)C[C@@H]23)cc1 | / | 0 | 1 | 111* | 108* | 57 | 22 | 102*
COc1ccc(-c2ccc3c(c2)[C@@H]2[C@@H](CCN2C(=O)C2CCCCC2)[C@@H](CO)N3C)cc1 | / | 0 | -62 | 99* | 92 | 108* | 6 | 106*
C/C=C/c1ccc(O)cc1C(=O)C(C)O (stereo not given) | 0 | / | / | / | / | / | / | /
N#C[C@H]1[C@H](c2ccc(C#CC3CCCC3)cc2)[C@H](CO)N1S(=O)(=O)c1ccccc1 | / | -1 | -9 | 90 | / | / | / | /
Cc1cccc(-c2ccc([C@H]3[C@H](CO)N4CCCCN(C(=O)NC(C)C)C[C@@H]34)cc2)c1 | / | -2 | 21 | 106* | 107* | 64 | 3 | 96*
CCc1cnc(N2[C@@H](C#N)[C@@H](c3ccc(C4=CCCCC4)cc3)[C@@H]2CO)s1 | / | 0 | 2 | 100* | 96* | 91 | ? | 60*
Cc1ccc(S(=O)(=O)N(C)C[C@H]2Oc3cc(C#CC4CCCC4)ccc3S(=O)(=O)N([C@H](C)CO)C[C@@H]2C)cc1 | 1 | -3 | -55 | 127* | 100* | 108* | 11 | 51*
Cc1cccc(C)c1Nc1c(CN2C(=O)c3ccccc3C2=O)nc2ccc(Br)cn12 | -2 | / | / | / | / | / | / | /
Cc1ccccc1-c1cc(C(=O)NCCCn2ccnc2)c2cc(Cl)ccc2n1 | 1 | / | / | / | / | / | / | /
N#Cc1cccc(-c2ccc3c(c2)[C@@H]2[C@@H](CCN2S(=O)(=O)c2ccccc2)[C@H](CO)N3)c1 | / | 0 | 4 | 83 | / | / | / | /
Cc1c(NC(=S)NCCc2c[nH]c3ccccc23)c(=O)n(-c2ccccc2)n1C | 1 | / | / | / | / | / | / | /
Cc1c(Br)c([N+](=O)[O-])nn1CC(=O)Nc1sc2c(c1C#N)CCCC2 | 0 | / | / | / | / | / | / | /
C/C=C/c1ccc([C@H]2[C@@H](CO)N(c3ncc(CC)s3)[C@H]2C#N)cc1 | / | -4 | 48 | 98* | 33 | 8 | -9 | 23
C[C@H](CO)N1C[C@H](C)[C@@H](CN(C)S(=O)(=O)c2ccc(Cl)cc2)OCCCC[C@H](C)Oc2ccc(NS(=O)(=O)c3ccccc3)cc2C1=O | / | 0 | -67 | / | / | / | / | /
COc1cc2c(cc1O)C(=O)CC1C(C)(C)C(=O)CCC21C (stereo not given) | 1 | / | / | / | / | / | / | /
Cc1ccc(S(=O)(=O)N(C)C[C@H]2OCCCC[C@H](C)Oc3ccc(NC(=O)Nc4ccccc4)cc3C(=O)N([C@H](C)CO)C[C@H]2C)cc1 | / | 2 | -88* | ? | 111* | 32 | -3 | -4
COc1ccccc1-c1ccc([C@@H]2[C@@H](C#N)N(C(=O)NC(C)C)[C@@H]2CO)cc1 | 0 | -1 | -9 | 99* | 96* | 37 | 6 | 38*
COc1cc2c(c(O)c1CO)C(=O)CCC2O (stereo not given) | 0 | / | / | / | / | / | / | /
C[C@@H]1CCCCO[C@H](CN(C)S(=O)(=O)c2cn(C)cn2)[C@@H](C)CN([C@@H](C)CO)C(=O)c2cc(NS(C)(=O)=O)ccc2O1 | -2 | 1 | -25 | -51 | / | / | / | /
SMILES | IDH1 R132H inh | KDM4C inh | Pf Dd2 growth | T cruzi growth-1 | T cruzi growth-2 | T cruzi growth-3 | NIH3T3 tox | NIH3T3 tox 2
C[C@@H]1CCCCO[C@H](CN(C)Cc2ccccc2)[C@@H](C)CN([C@@H](C)CO)C(=O)c2cc(NC(=O)c3ccccc3)ccc2O1 | 1 | 0 | -74 | 78 | / | / | / | /
C[C@@H]1CN([C@@H](C)CO)C(=O)Cc2cc(NC(=O)Cc3ccccc3)ccc2O[C@@H]1CN(C)Cc1ccc(C(=O)Nc2ccccc2N)cc1 | / | -1 | -81* | 102* | 106* | 80 | 31 | 39*
C[C@@H]1CN([C@@H](C)CO)C(=O)c2cc(C3=CCCCC3)cnc2O[C@H]1CN(C)C(=O)Cc1ccccc1 | 0 | 2 | -4 | ? | 75 | 55 | 32 | 64*
Cc1ccc([N+](=O)[O-])cc1NC(=O)CN(C)S(=O)(=O)c1ccc(Br)cc1 | 0 | / | / | / | / | / | / | /
C[C@@H]1CCCCO[C@H](CN(C)Cc2ccc(Cl)c(Cl)c2)[C@@H](C)CN([C@@H](C)CO)C(=O)c2cc(NC(=O)Nc3cccc4ccccc34)ccc2O1 | / | 0 | -90* | 125* | 101* | 116* | 18 | -3
C[C@@H]1CCCCO[C@H](CN(C)C(=O)Nc2cccc3ccccc23)[C@H](C)CN([C@@H](C)CO)C(=O)c2cc(NC(=O)c3ccccc3)ccc2O1 | 0 | -1 | -65 | 101* | 109* | 70 | -7 | -5
COC(CN1C(=O)C2C3C=CC(C3)C2C1=O)OC (stereo not given) | 0 | / | / | / | / | / | / | /
O=C(CC1(O)C(=O)Nc2ccc([N+](=O)[O-])cc21)c1ccccc1 (stereo not given) | 0 | / | / | / | / | / | / | /
C[C@@H]1CCCCO[C@@H](CN(C)S(=O)(=O)c2ccccc2)[C@H](C)CN([C@H](C)CO)C(=O)c2cc(NC(=O)Nc3ccccc3)ccc2O1 | -1 | 0 | -78 | 55 | / | / | / | /
CN1c2ccc(-c3cccc(C#N)c3)cc2[C@H]2[C@H](CCN2S(=O)(=O)c2ccc(F)cc2)[C@@H]1CO | / | -1 | 9 | 96* | 102* | 48 | 18 | 13
C[C@H]1CN([C@@H](C)CO)C(=O)c2cc(/C=C/c3ccccc3)cnc2O[C@@H]1CN(C)S(=O)(=O)c1ccc(F)cc1 | -4 | 1 | -61 | 83* | 100* | 71 | 10 | 12
CO[C@@H](CN(C)C(=O)Nc1ccc(F)cc1)[C@H](C)CN(Cc1ccccc1Cl)[C@H](C)CO | 0 | 0 | -16 | -78 | / | / | / | /
O=C(C[C@@H]1C[C@@H]2c3cc(NS(=O)(=O)c4ccccc4)ccc3O[C@@H]2[C@H](CO)O1)N1CCCCC1 | 0 | 0 | -3 | 104* | 64 | 2 | 21 | 18
CC1=C(C(=O)Nc2ccc(Cl)cc2)C(c2cccc(F)c2)n2nc(CCCO)nc2N1 (stereo not given) | 0 | / | / | / | / | / | / | /
